Laboratory results: ChEMBL document CHEMBL3865799, “Synthesis of a series of novel dihydroartemisinin monomers and dimers containing chalcone as a linker and their anticancer activity” (Eur J Med Chem, 2016)

Legend:
[1] = Cytotoxicity against human PC3 cells assessed as cell growth inhibition at 0.5 uM after 48 hrs by MTT assay; assay type: functional; details: PC-3, 48 h, read-out: GI
Summary of the method: (§1)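 Adherent lines at 70–75% confluence, grown at 37 °C in 5% CO2 with 10% FCS. Exposed 48 h to compound in DMSO (vehicle <0.2% v/v). MTT dye added 3 h before termination; formazan dissolved in DMSO, OD 570 nm with 620 nm reference. Growth inhibition expressed as % of untreated; IC50 taken from the dose series.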

[2] = Cytotoxicity against human HL60 cells assessed as cell growth inhibition at 50 uM after 48 hrs by MTT assay; assay type: functional; details: HL-60, 48 h, read-out: GI
Summary of the method: (§2)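 HL-60 suspension cells, 1.5 × 10^4 per well, grown at 37 °C in 5% CO2 with 10% FCS. Treated 48 h with compound in DMSO (vehicle <0.2% v/v). MTT added 3 h before the end. Formazan dissolved in DMSO and read at 570 nm (reference 620 nm). % growth inhibition computed against untreated cells; IC50 taken from the concentration series.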

[3] = Cytotoxicity against human HL60 cells assessed as cell growth inhibition at 30 uM after 48 hrs by MTT assay; assay type: functional; details: HL-60, 48 h, read-out: GI; summary of the method: as §2
[4] = Cytotoxicity against human MIAPaCa2 cells assessed as cell growth inhibition at 30 uM after 48 hrs by MTT assay; assay type: functional; details: MIA PaCa-2, 48 h, read-out: GI; summary of the method: as §1
[5] = Cytotoxicity against human MIAPaCa2 cells assessed as cell growth inhibition at 50 uM after 48 hrs by MTT assay; assay type: functional; details: MIA PaCa-2, 48 h, read-out: GI; summary of the method: as §1
[6] = Cytotoxicity against human PC3 cells assessed as cell growth inhibition at 30 uM after 48 hrs by MTT assay; assay type: functional; details: PC-3, 48 h, read-out: GI; summary of the method: as §1
[7] = Cytotoxicity against human PC3 cells assessed as cell growth inhibition at 50 uM after 48 hrs by MTT assay; assay type: functional; details: PC-3, 48 h, read-out: GI; summary of the method: as §1
[8] = Cytotoxicity against human HepG2 cells assessed as cell growth inhibition at 30 uM after 48 hrs by MTT assay; assay type: functional; details: HepG2, 48 h, read-out: GI; summary of the method: as §1
[9] = Cytotoxicity against human HepG2 cells assessed as cell growth inhibition at 50 uM after 48 hrs by MTT assay; assay type: functional; details: HepG2, 48 h, read-out: GI; summary of the method: as §1
[10] = Cytotoxicity against human LS180 cells assessed as cell growth inhibition at 30 uM after 48 hrs by MTT assay; assay type: functional; details: LS180, 48 h, read-out: GI; summary of the method: as §1
[11] = Cytotoxicity against human LS180 cells assessed as cell growth inhibition at 50 uM after 48 hrs by MTT assay; assay type: functional; details: LS180, 48 h, read-out: GI; summary of the method: as §1
[12] = Cytotoxicity against human HL60 cells assessed as cell growth inhibition at 0.5 uM after 48 hrs by MTT assay; assay type: functional; details: HL-60, 48 h, read-out: GI; summary of the method: as §2
[13] = Cytotoxicity against human HL60 cells assessed as cell growth inhibition at 1 uM after 48 hrs by MTT assay; assay type: functional; details: HL-60, 48 h, read-out: GI; summary of the method: as §2
[14] = Cytotoxicity against human HL60 cells assessed as cell growth inhibition at 10 uM after 48 hrs by MTT assay; assay type: functional; details: HL-60, 48 h, read-out: GI; summary of the method: as §2
[15] = Cytotoxicity against human HL60 cells assessed as cell growth inhibition after 48 hrs by MTT assay; assay type: functional, cell-based; details: HL-60, 48 h; summary of the method: as §2
[16] = tested on: Vero; assay: Selectivity index, ratio of IC50 for African green monkey Vero cells to IC50 for human HL60 cells; assay type: functional
Summary of the method: (§3)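 Suspension cells were seeded at 1.5 × 10^4 per well and adherent lines at 70–75% confluence, then exposed to a range of concentrations. MTT was added 3 h before the end, formazan dissolved in DMSO, and OD read at 570 nm (reference 620 nm). Growth inhibition was taken relative to untreated cells. IC50 came from the MTT data; SI = IC50 in Vero cells / IC50 in the tumour line.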

[17] = Cytotoxicity against human MIAPaCa2 cells assessed as cell growth inhibition at 0.5 uM after 48 hrs by MTT assay; assay type: functional; details: MIA PaCa-2, 48 h, read-out: GI; summary of the method: as §1
[18] = Cytotoxicity against human MIAPaCa2 cells assessed as cell growth inhibition at 1 uM after 48 hrs by MTT assay; assay type: functional; details: MIA PaCa-2, 48 h, read-out: GI; summary of the method: as §1
[19] = Cytotoxicity against human MIAPaCa2 cells assessed as cell growth inhibition at 10 uM after 48 hrs by MTT assay; assay type: functional; details: MIA PaCa-2, 48 h, read-out: GI; summary of the method: as §1
[20] = Cytotoxicity against human MIAPaCa2 cells assessed as cell growth inhibition after 48 hrs by MTT assay; assay type: functional, cell-based; details: MIA PaCa-2, 48 h; summary of the method: as §1
[21] = tested on: Vero; assay: Selectivity index, ratio of IC50 for African green monkey Vero cells to IC50 for human MIAPaCa2 cells; assay type: functional; summary of the method: as §3
[22] = Cytotoxicity against human PC3 cells assessed as cell growth inhibition at 1 uM after 48 hrs by MTT assay; assay type: functional; details: PC-3, 48 h, read-out: GI; summary of the method: as §1
[23] = Cytotoxicity against human PC3 cells assessed as cell growth inhibition at 10 uM after 48 hrs by MTT assay; assay type: functional; details: PC-3, 48 h, read-out: GI; summary of the method: as §1
[24] = Cytotoxicity against human PC3 cells assessed as cell growth inhibition after 48 hrs by MTT assay; assay type: functional, cell-based; details: PC-3, 48 h
Summary of the method: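 Exposed 48 h to compound in DMSO (vehicle <0.2% v/v). MTT dye added 3 h before termination; formazan dissolved in DMSO, OD 570 nm with 620 nm reference. Growth inhibition expressed as % of untreated; IC50 taken from the dose series.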

[25] = tested on: Vero; assay: Selectivity index, ratio of IC50 for African green monkey Vero cells to IC50 for human PC3 cells; assay type: functional; summary of the method: as §3
[26] = Cytotoxicity against human HepG2 cells assessed as cell growth inhibition at 0.5 uM after 48 hrs by MTT assay; assay type: functional; details: HepG2, 48 h, read-out: GI; summary of the method: as §1
[27] = Cytotoxicity against human HepG2 cells assessed as cell growth inhibition at 1 uM after 48 hrs by MTT assay; assay type: functional; details: HepG2, 48 h, read-out: GI; summary of the method: as §1
[28] = Cytotoxicity against human HepG2 cells assessed as cell growth inhibition at 10 uM after 48 hrs by MTT assay; assay type: functional; details: HepG2, 48 h, read-out: GI; summary of the method: as §1
[29] = Cytotoxicity against human HepG2 cells assessed as cell growth inhibition after 48 hrs by MTT assay; assay type: functional, cell-based; details: HepG2, 48 h; summary of the method: as §1
[30] = tested on: HepG2; assay: Selectivity index, ratio of IC50 for African green monkey Vero cells to IC50 for human HepG2 cells; assay type: functional; summary of the method: as §3
[31] = Cytotoxicity against human LS180 cells assessed as cell growth inhibition at 0.5 uM after 48 hrs by MTT assay; assay type: functional; details: LS180, 48 h, read-out: GI; summary of the method: as §1
[32] = Cytotoxicity against human LS180 cells assessed as cell growth inhibition at 1 uM after 48 hrs by MTT assay; assay type: functional; details: LS180, 48 h, read-out: GI; summary of the method: as §1
[33] = Cytotoxicity against human LS180 cells assessed as cell growth inhibition at 10 uM after 48 hrs by MTT assay; assay type: functional; details: LS180, 48 h, read-out: GI; summary of the method: as §1
[34] = Cytotoxicity against human LS180 cells assessed as cell growth inhibition after 48 hrs by MTT assay; assay type: functional, cell-based; details: LS180, 48 h; summary of the method: as §1
[35] = Selectivity index, ratio of IC50 for African green monkey Vero cells to IC50 for human LS180 cells; assay type: functional; summary of the method: as §3
[36] = Lipophilicity, log P of the compound; assay type: physicochemical; details: octanol/water
[37] = Aqueous solubility of the compound at pH 7; assay type: physicochemical

COc1cc(/C=C/C(=O)c2ccc(OCCO[C@H]3O[C@@H]4O[C@@]5(C)CC[C@H]6[C@H](C)CC[C@@H]([C@H]3C)[C@@]46OO5)cc2)cc(OC)c1OCCO[C@H]1O[C@@H]2O[C@@]3(C)CC[C@H]4[C@H](C)CC[C@@H]([C@H]1C)[C@@]24OO3
inhibition of growth at 0.5 µM [1]: 34.5%
inhibition of growth at 50 µM [2]: 86.1%
inhibition of growth at 30 µM [3]: 85.4%
inhibition of growth at 30 µM [4]: 37.4 to 40.1%
inhibition of growth at 50 µM [5]: 48.1%
inhibition of growth at 30 µM [6]: 57.6%
inhibition of growth at 50 µM [7]: 57.9%
inhibition of growth at 30 µM [8]: 32.9%
inhibition of growth at 50 µM [9]: 33.8 to 58.1%
inhibition of growth at 30 µM [10]: 58.1%
inhibition of growth at 50 µM [11]: 70.1%
inhibition of growth at 0.5 µM [12]: 77.2%
inhibition of growth at 1 µM [13]: 83.9%
inhibition of growth at 10 µM [14]: 84.6%
IC50 [15]: 0.3 µM
Ratio IC50 [16]: 88
inhibition of growth at 0.5 µM [17]: 37.3%
inhibition of growth at 1 µM [18]: 38.1%
inhibition of growth at 10 µM [19]: 38.7%
IC50 [20]: > 50 µM
Ratio IC50 [21]: 100
inhibition of growth at 1 µM [22]: 45.9%
inhibition of growth at 10 µM [23]: 50.2%
IC50 [24]: 10 µM
Ratio IC50 [25]: 210
inhibition of growth at 0.5 µM [26]: 38.8%
inhibition of growth at 1 µM [27]: 41.5%
inhibition of growth at 10 µM [28]: 59.1%
IC50 [29]: 4 µM
Ratio IC50 [30]: 210
inhibition of growth at 0.5 µM [31]: 15.3%
inhibition of growth at 1 µM [32]: 27.6%
inhibition of growth at 10 µM [33]: 44.6%
IC50 [34]: 16 µM
Ratio IC50 [35]: 162
logP [36]: 5.34 to 7.45
solubility [37]: < 10 µg/mL

COc1cccc2c1C(=O)c1c(O)c3c(c(O)c1C2=O)C[C@@](O)(C(=O)CO)C[C@@H]3O[C@H]1C[C@H](N)[C@H](O)[C@H](C)O1 [DOXORUBICIN]
IC50 [29]: 0.54 µM
IC50 [34]: 0.84 µM
